Experimental data as given in ChEMBL document CHEMBL1125774, “3-Methyl-2H-1-benzopyran potassium channel activators” (J Med Chem, 1991).

Assays:
Assay type in all cases: functional
Sus scrofa = species on record: Sus scrofa; experiment: Relaxing effect determined by measuring inhibition of acetylcholine-induced contractions in pig coronary arteries.
Method in brief: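 Pig coronary artery rings from slaughterhouse hearts, resting tension 2 g, isometric force recording. Control acetylcholine contraction repeated every 45 min for three or four cycles, with the last cycle as predrug value. Rising compound concentrations added 30 min before agonist; a solvent ring served as time control.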

Oryctolagus cuniculus [1] = species on record: Oryctolagus cuniculus; experiment: Compound measured for hyperpolarization of smooth muscle cells of the rabbit main pulmonary artery at concentration 100 uM.
Method in brief: (§1)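 Rabbit main pulmonary artery strips; intracellular glass microelectrode recording of smooth muscle membrane potential after 60 min equilibration. Baseline taken as potential reached with 1 µM noradrenaline. Bath medium exchanged for solutions of increasing compound concentration. At least four cells measured per concentration. Value is hyperpolarization (ΔmV) at the stated concentration, averaged over two preparations.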

Oryctolagus cuniculus [2] = species on record: Oryctolagus cuniculus; experiment: Compound measured for hyperpolarization of smooth muscle cells of the rabbit main pulmonary artery at concentration 0.1 uM.; method in brief: as §1
Oryctolagus cuniculus [3] = species on record: Oryctolagus cuniculus; experiment: Drug concentration required to induce half maximal hyperpolarization in rabbit main pulmonary arteries
Method in brief: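 Rabbit main pulmonary artery strips, 60 min equilibration, predepolarized with 1 µM noradrenaline. Membrane potential recorded intracellularly with glass microelectrodes in at least four cells per concentration while compound concentration was raised by bath exchange. EC50 is the concentration giving half-maximal hyperpolarization, taken from concentration/response curves.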

Oryctolagus cuniculus [4] = species on record: Oryctolagus cuniculus; experiment: Relaxing effect by measuring inhibition of noradrenaline-induced contractions in rabbit main pulmonary arteries
Method in brief: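 Rabbit pulmonary artery rings 5 mm wide, resting tension 2 g, equilibrated 60–90 min, isometric force recording. Rings contracted with 0.7-1 µM noradrenaline (about 80% of maximal response). Once force was stable, compound added cumulatively in 0.5 log increments. IC50 (50% inhibition) determined graphically for each experiment and reported as geometric mean with 95% confidence limits.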

Oryctolagus cuniculus [5] = species on record: Oryctolagus cuniculus; experiment: Compound measured for hyperpolarization of smooth muscle cells of the rabbit main pulmonary artery at concentration 3 uM.; method in brief: as §1
Oryctolagus cuniculus [6] = species on record: Oryctolagus cuniculus; experiment: Compound measured for hyperpolarization of smooth muscle cells of the rabbit main pulmonary artery at concentration 1 uM.; method in brief: as §1
Oryctolagus cuniculus [7] = species on record: Oryctolagus cuniculus; experiment: Compound measured for hyperpolarization of smooth muscle cells of the rabbit main pulmonary artery at concentration 4 uM.; conditions: in the assay text read “10 uM” for “4 uM”; method in brief: as §1
Oryctolagus cuniculus [8] = species on record: Oryctolagus cuniculus; experiment: Compound measured for hyperpolarization of smooth muscle cells of the rabbit main pulmonary artery at concentration 10 uM.; method in brief: as §1

Row | SMILES | IC50 (Sus scrofa) [µM] | Delta mV (Oryctolagus cuniculus [1]) | also measured
1 | CC1=C(N2CCCC2=O)c2cc(C#N)ccc2OC1(C)C | > 100 | 29 | –
2 | C[C@H]1[C@H](n2ccccc2=O)c2cc(C#N)ccc2OC1(C)C | > 100 | – | Delta mV (Oryctolagus cuniculus [6]): 10
3 | CC1(C)Oc2ccc(C#N)cc2[C@@H](n2ccccc2=O)[C@]1(C)O | > 100 | 19 | –
4 | CC1(C)Oc2ccc(C#N)cc2[C@]2(n3ccccc3=O)O[C@]12C | > 100 | 10 | –
5 | CC1(C)Oc2ccc(C#N)cc2[C@@H](Oc2ccc(=O)[nH]n2)[C@@]1(O)Cc1ccccc1 | > 100 | 6 | –
6 | CC1(C)Oc2ccc(C#N)cc2[C@@H](n2nc(N)ccc2=O)[C@]1(C)O | 40 | 13 | –
7 | CC1(C)Oc2ccc(C#N)cc2[C@@H](On2ccccc2=O)[C@]1(C)O | > 100 | 21 | –
8 | CC1=C(n2ccccc2=O)c2cc(C#N)ccc2OC1(C)C | 5 | 29 | –
9 | CC1(C)Oc2ccc(C#N)cc2[C@H](Oc2ccc(=O)[nH]n2)[C@@]1(C)O | – | 20 | –
10 | C[C@]1(O)[C@H](n2ccccc2=O)c2cc(C#N)ccc2OC12CCCCC2 | 20 | 3 | –
11 | CC1(C)Oc2ccc(C#N)cc2[C@@H](n2ccccc2=O)[C@@H]1O | – | – | EC50 (Oryctolagus cuniculus [3]): 105 nM; IC50 (Oryctolagus cuniculus [4]): 174 nM; Delta mV (Oryctolagus cuniculus [6]): 34
12 | CC1(C)Oc2ccc(C#N)cc2[C@@H](Oc2ccc(=O)[nH]n2)[C@@]1(O)COCc1ccccc1 | > 100 | 16 | –
13 | CC1(C)Oc2ccc(C#N)cc2[C@@H](N2CCCC2=O)[C@]1(C)O | 4 | – | Delta mV (Oryctolagus cuniculus [7]): 23
14 | C[C@]1(O)[C@H](Oc2ccc(=O)[nH]n2)c2cc(C#N)ccc2OC12CCCCC2 | 80 | 26 | –
15 | CC1(C)Oc2ccc(C#N)cc2[C@@H](Oc2ccccn2)[C@]1(C)O | 6 | 25 | –
16 | CC1(C)Oc2ccc(C#N)cc2[C@@H](Nn2ccccc2=O)[C@]1(C)O | > 100 | 12 | –
17 | CCOC[C@]1(O)[C@H](Oc2ccc(=O)[nH]n2)c2cc(C#N)ccc2OC1(C)C | 50 | 12 | –
18 | CC1(C)Oc2ccc([N+](=O)[O-])cc2[C@@H](n2ccccc2=O)[C@]1(C)O | 20 | – | Delta mV (Oryctolagus cuniculus [8]): 22
19 | CC1(C)Oc2ccc(C#N)cc2[C@@H](Oc2ccc(=O)[nH]n2)[C@@]1(O)CO | 0.7 | – | Delta mV (Oryctolagus cuniculus [5]): 32

Continued by falling IC50 (Sus scrofa), values first:

Row | IC50 (Sus scrofa) [µM] | SMILES | Delta mV (Oryctolagus cuniculus [1]) | also measured
20 | 0.7 | CC1(C)Oc2ccc(C#N)cc2C(N2CCCC2=O)C1O (stereo unspecified) [CROMAKALIM] | – | EC50 (Oryctolagus cuniculus [3]): 263 nM; IC50 (Oryctolagus cuniculus [4]): 420 nM; Delta mV (Oryctolagus cuniculus [5]): 28
21 | 0.05 | Cn1nc(O[C@@H]2c3cc(C#N)ccc3OC(C)(C)[C@H]2O)ccc1=O | – | EC50 (Oryctolagus cuniculus [3]): 11 nM; IC50 (Oryctolagus cuniculus [4]): 26 nM; Delta mV (Oryctolagus cuniculus [2]): 29
22 | 0.05 | CC1(C)C=C(n2ccccc2=O)c2cc(C#N)ccc2O1 [BIMAKALIM] | – | EC50 (Oryctolagus cuniculus [3]): 27 nM; IC50 (Oryctolagus cuniculus [4]): 57 nM; Delta mV (Oryctolagus cuniculus [2]): 23
23 | 0.03 | Cn1nc(O[C@@H]2c3cc(C#N)ccc3OC(C)(C)[C@@]2(C)O)ccc1=O | – | Delta mV (Oryctolagus cuniculus [2]): 24
24 | 0.02 | Cn1nc(N[C@@H]2c3cc(C#N)ccc3OC(C)(C)[C@@]2(C)O)ccc1=O | – | Delta mV (Oryctolagus cuniculus [2]): 34
25 | 0.02 | CC1(C)Oc2ccc(C#N)cc2[C@@H](OC2=CC(=O)CC2)[C@]1(C)O | – | Delta mV (Oryctolagus cuniculus [6]): 25
26 | 0.02 | CC1(C)Oc2ccc([N+](=O)[O-])cc2[C@@H](Oc2ccc(=O)[nH]n2)[C@]1(C)O | – | Delta mV (Oryctolagus cuniculus [2]): 24
27 | 0.007 | CCn1nc(O[C@@H]2c3cc(C#N)ccc3OC(C)(C)[C@@]2(C)O)ccc1=O | – | Delta mV (Oryctolagus cuniculus [2]): 22
28 | 0.006 | CC1(C)Oc2ccc(C#N)cc2[C@@H](Oc2ccc(=O)[nH]n2)[C@]1(C)O | – | EC50 (Oryctolagus cuniculus [3]): 3 nM; IC50 (Oryctolagus cuniculus [4]): 2 nM; Delta mV (Oryctolagus cuniculus [2]): 29
29 | 0.004 | CC1(C)Oc2ccc(C#N)cc2[C@@H](Oc2ccnc(O)c2)[C@]1(C)O | – | Delta mV (Oryctolagus cuniculus [2]): 35
